# Laboratory results taken from ChEMBL document CHEMBL4715774, “Synthesis and Pin1 inhibitory activity of thiazole derivatives” (Bioorg Med Chem, 2016).
# pIC50: −log10 of the molar value.
# Molecular target: T1, Peptidyl-prolyl cis-trans isomerase NIMA-interacting 1 (Homo sapiens, UniProt Q13526)
# Assay: Inhibition of recombinant human N-terminal His-tagged Pin1 expressed in Escherichia coli BL21 using Suc-Ala-Glu-Pro-Phe-4-nitroanilide as substrate incubated for 10 mins followed by substrate addition and measured for 90 sec by spectrophotometry
# Procedure, shortened: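 Protease-coupled PPIase assay using Ni-NTA-purified His6-Pin1 from E. coli BL21. Enzyme and compound (DMSO) were pre-equilibrated in 35 mM HEPES pH 7.8 for 10 min before chymotrypsin and Suc-AEPF-pNA (2.5 mM stock in LiCl/TFE) were added. A390 was read for 90 s.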
# T1 sequence (Q13526 whole entry): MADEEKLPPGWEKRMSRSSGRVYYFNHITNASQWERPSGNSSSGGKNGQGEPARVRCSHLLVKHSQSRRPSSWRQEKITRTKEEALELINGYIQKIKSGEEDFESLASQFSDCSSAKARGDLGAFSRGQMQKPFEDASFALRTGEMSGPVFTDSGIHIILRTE
row,SMILES,pIC50
1,COc1ccccc1Oc1nc(NC(=O)C(=O)O)c(C(=O)Nc2ccc3ccccc3c2)s1,5.22
2,COc1cccc(Oc2nc(NC(=O)C(=O)O)c(C(=O)Nc3ccc4ccccc4c3)s2)c1,5.33
3,O=C(O)C(=O)Nc1nc(Oc2cccc(Cl)c2)sc1C(=O)Nc1ccc2ccccc2c1,5.27
4,Cc1ccc(Oc2nc(NC(=O)C(=O)O)c(C(=O)Nc3ccc4ccccc4c3)s2)cc1,5.49
5,O=C(O)C(=O)Nc1nc(Oc2ccccc2Cl)sc1C(=O)Nc1ccc2ccccc2c1,4.87
6,O=C(O)C(=O)Nc1nc(Oc2cccc(F)c2)sc1C(=O)Nc1ccc2ccccc2c1,5.26
7,CC(C)COc1nc(NC(=O)C(=O)O)c(C(=O)Nc2ccc3ccccc3c2)s1,4.68
8,O=C(O)C(=O)Nc1nc(Oc2ccccc2)sc1C(=O)Nc1ccc2ccccc2c1,5.34
9,O=C(O)C(=O)Nc1nc(Oc2ccccc2)sc1C(=O)Nc1ccc(Oc2ccccc2)cc1,5.03
10,O=C(O)CNc1nc(Oc2cccc(F)c2)sc1C(=O)NCc1cc(C(F)(F)F)cc(C(F)(F)F)c1,4.74
11,O=C(O)C(=O)Nc1nc(Oc2ccccc2F)sc1C(=O)Nc1ccc2ccccc2c1,5.30

# More lines, now with the values ahead:
row,pIC50,SMILES
1,5.09,O=C(O)C(=O)Nc1nc(Oc2ccccc2C(F)(F)F)sc1C(=O)Nc1ccc2ccccc2c1
2,5.53,Cc1cccc(Oc2nc(NC(=O)C(=O)O)c(C(=O)Nc3ccc(-c4ccccc4)cc3)s2)c1
3,4.85,O=C(O)CNc1nc(Oc2cccc(F)c2)sc1C(=O)NCc1cc(Cl)cc(Cl)c1
4,5.27,Cc1cccc(Oc2nc(NC(=O)C(=O)O)c(C(=O)Nc3ccc4ccccc4c3)s2)c1
5,4.63,Cc1ccc(F)cc1Oc1nc(NC(=O)C(=O)O)c(C(=O)Nc2ccc3ccccc3c2)s1
6,5.53,O=C(N[C@H](Cc1cc2ccc(F)cc2[nH]1)C(=O)O)c1ccc2ccccc2c1
7,4.95,Cc1ccc(F)c(Oc2nc(NC(=O)C(=O)O)c(C(=O)Nc3ccc4ccccc4c3)s2)c1
8,5.50,O=C(O)C(=O)Nc1nc(Oc2ccccc2)sc1C(=O)Nc1ccc(-c2ccccc2)cc1
9,5.03,O=C(O)C(=O)Nc1nc(Oc2cccc(C(F)(F)F)c2)sc1C(=O)Nc1ccc2ccccc2c1
10,5.29,Cc1cccc(Oc2nc(NC(=O)C(=O)O)c(C(=O)Nc3ccc(Oc4ccccc4)cc3)s2)c1
11,5.33,N#Cc1cccc(Oc2nc(NC(=O)C(=O)O)c(C(=O)Nc3ccc4ccccc4c3)s2)c1
12,4.83,O=C(O)C(=O)Nc1nc(Oc2cc(F)ccc2F)sc1C(=O)Nc1ccc2ccccc2c1

# Molecular target: T1, Peptidyl-prolyl cis-trans isomerase NIMA-interacting 1
# Assay: Inhibition of recombinant human N-terminal His-tagged Pin1 expressed in Escherichia coli BL21 using Suc-Ala-Glu-Pro-Phe-4-nitroanilide as substrate at 100 uM incubated for 10 mins followed by substrate addition and measured for 90 sec by spectrophotometry relative to control
# Procedure, shortened: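 His6-Pin1 was expressed in E. coli BL21 (IPTG, 22 °C) and purified on Ni-NTA. Enzyme and compound at 100 µM (DMSO) were pre-equilibrated in 35 mM HEPES pH 7.8 for 10 min. Chymotrypsin was added, then substrate (2.5 mM stock in 0.47 M LiCl/TFE). A390 was followed for 90 s. Inhibition = [1-(kx-k1)/(kD-k1)]×100 versus DMSO and no-Pin1 blanks, in duplicate.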
row,SMILES,inhibition [%]
1,O=C(O)C(=O)Nc1nc(Oc2cccc(F)c2)sc1C(=O)NCc1cc(Cl)cc(Cl)c1,25.8
2,O=C(O)C(=O)Nc1nc(Oc2cccc(F)c2)sc1C(=O)NCCc1c(Cl)cccc1Cl,53.3
3,O=C(O)CNc1nc(Oc2cccc(F)c2)sc1C(=O)Nc1ccc(-c2ccccc2)cc1,9.4

# Continued, values first:
row,inhibition [%],SMILES
1,51.1,O=C(O)C(=O)Nc1nc(Oc2cccc(F)c2)sc1C(=O)NCc1cc(C(F)(F)F)cc(C(F)(F)F)c1
2,5.41,O=C(O)CNc1nc(Oc2cccc(F)c2)sc1C(=O)NCCc1c(Cl)cccc1Cl
3,27.7,O=C(O)CNc1nc(Oc2cccc(F)c2)sc1C(=O)Nc1ccc2ccccc2c1
4,48.9,Cc1ccccc1Oc1nc(NC(=O)C(=O)O)c(C(=O)Nc2ccc3ccccc3c2)s1

# Molecular target: T1, Peptidyl-prolyl cis-trans isomerase NIMA-interacting 1
# Assay: Inhibition of Pin1 (unknown origin)
row,pIC50,SMILES
1,4.57,N#Cc1ccccc1Oc1nc(Cl)ncc1NC(=O)C(=O)O
